Results reported in ChEMBL document CHEMBL1140108, “In vivo positron emission tomography (PET) imaging with an alphavbeta6 specific peptide radiolabeled using 18F-"click" chemistry: evaluation and comparison with the corresponding 4-[18F]fluorobenzoyl- and 2-[18F]fluoropropionyl-peptides” (J Med Chem, 2008).

How the values were obtained:
Details in all cases: in vivo
[1] = Biodistribution in gall bladder of athymic nu/nu mouse bearing human alphavbeta6 expressing DX3purobeta6 cells at 15 to 30 uCi, iv after 1 hr; assay type: ADME, organism-based
How it was run: (§1)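 Male athymic nu/nu mice carried s.c. xenografts on opposite shoulder flanks: 3 × 10^6 DX3puro or DX3puroβ6 cells in serum-free DMEM, integrin expression checked by flow cytometry beforehand, used 2-5 weeks later. [18F]-peptide (approx. 15-30 μCi) in isotonic solution given i.v. via tail-vein catheter under 3% isoflurane. 1 h conscious uptake, then sacrificed and dissected (n = 3 per tracer). Organs γ-counted, decay-corrected, reported as % ID/g.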

[2] = system: Kidney; assay: Biodistribution in kidney of athymic nu/nu mouse bearing human alphavbeta6 expressing DX3purobeta6 cells at 15 to 30 uCi, iv after 1 hr; assay type: ADME, organism-based; how it was run: as §1
[3] = system: Spleen; assay: Biodistribution in spleen of athymic nu/nu mouse bearing human alphavbeta6 expressing DX3purobeta6 cells at 15 to 30 uCi, iv after 1 hr; assay type: ADME, organism-based; how it was run: as §1
[4] = system: Pancreas; assay: Biodistribution in pancreas of athymic nu/nu mouse bearing human alphavbeta6 expressing DX3purobeta6 cells at 15 to 30 uCi, iv after 1 hr; assay type: ADME, organism-based; how it was run: as §1
[5] = system: Liver; assay: Biodistribution in liver of athymic nu/nu mouse bearing human alphavbeta6 expressing DX3purobeta6 cells at 15 to 30 uCi, iv after 1 hr; assay type: ADME, organism-based; how it was run: as §1
[6] = Biodistribution in human alphavbeta6 expressing DX3purobeta6 cells bearing athymic nu/nu mouse at 15 to 30 uCi, iv after 1 hr; assay type: ADME, organism-based; how it was run: as §1
[7] = Biodistribution ratio of human alphavbeta6 expressing DX3purobeta6 cells to human alphavbeta6 deficient DX3puro cells bearing athymic nu/nu mouse at 15 to 30 uCi, iv after 1 hr; assay type: ADME, organism-based
How it was run: (§2)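 Tumour ratios were taken from 1 h biodistribution in male nu/nu mice bearing DX3puro and DX3puroβ6 s.c. shoulder xenografts (3 × 10^6 cells). Dosing was approx. 15-30 μCi [18F]-peptide i.v. by tail-vein catheter under isoflurane, with conscious uptake. Tissues were γ-counted as decay-corrected % ID/g (n = 3 per tracer), and the ratio was formed from these values.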

[8] = system: Heart; assay: Biodistribution in heart of athymic nu/nu mouse bearing human alphavbeta6 expressing DX3purobeta6 cells at 15 to 30 uCi, iv after 1 hr; assay type: ADME, organism-based; how it was run: as §1
[9] = system: Brain; assay: Biodistribution in brain of athymic nu/nu mouse bearing human alphavbeta6 expressing DX3purobeta6 cells at 15 to 30 uCi, iv after 1 hr; assay type: ADME, organism-based; how it was run: as §1
[10] = Biodistribution in human alphavbeta6 deficient DX3puro cells bearing athymic nu/nu mouse at 15 to 30 uCi, iv after 1 hr; assay type: ADME, organism-based; how it was run: as §1
[11] = system: Stomach; assay: Biodistribution in stomach of athymic nu/nu mouse bearing human alphavbeta6 expressing DX3purobeta6 cells at 15 to 30 uCi, iv after 1 hr; assay type: ADME, organism-based; how it was run: as §1
[12] = system: Bone; assay: Biodistribution in bone of athymic nu/nu mouse bearing human alphavbeta6 expressing DX3purobeta6 cells at 15 to 30 uCi, iv after 1 hr; assay type: ADME, organism-based, Bone element; how it was run: as §1
[13] = Biodistribution in urine of athymic nu/nu mouse bearing human alphavbeta6 expressing DX3purobeta6 cells at 15 to 30 uCi, iv after 1 hr; assay type: ADME, organism-based; how it was run: as §1
[14] = Biodistribution ratio of human alphavbeta6 expressing DX3purobeta6 cells bearing athymic nu/nu mouse to blood of athymic nu/nu mouse bearing human alphavbeta6 expressing DX3purobeta6 cells at 15 to 30 uCi, iv after 1 hr; assay type: ADME, organism-based; how it was run: as §2
[15] = system: Blood; assay: Biodistribution in blood of athymic nu/nu mouse bearing human alphavbeta6 expressing DX3purobeta6 cells at 15 to 30 uCi, iv after 1 hr; assay type: ADME, organism-based; how it was run: as §1
[16] = system: Muscle tissue; assay: Biodistribution in muscle of athymic nu/nu mouse bearing human alphavbeta6 expressing DX3purobeta6 cells at 15 to 30 uCi, iv after 1 hr; assay type: ADME, organism-based; how it was run: as §1
[17] = system: Lung; assay: Biodistribution in lung of athymic nu/nu mouse bearing human alphavbeta6 expressing DX3purobeta6 cells at 15 to 30 uCi, iv after 1 hr; assay type: ADME, organism-based; how it was run: as §1
[18] = system: Urinary bladder; assay: Biodistribution in bladder of athymic nu/nu mouse bearing human alphavbeta6 expressing DX3purobeta6 cells at 15 to 30 uCi, iv after 1 hr; assay type: ADME, organism-based; how it was run: as §1

Drug uptake [1]	Drug uptake [2]	Drug uptake [3]	Drug uptake [4]	Drug uptake [5]	Drug uptake [6]	Ratio [7]	Drug uptake [8]	Drug uptake [9]	Drug uptake [10]	Drug uptake [11]	Drug uptake [12]	Drug uptake [13]	Ratio [14]	Drug uptake [15]	Drug uptake [16]	Drug uptake [17]	Drug uptake [18]	Compound
2.13 % ID/g	4.87 % ID/g	0.32 % ID/g	0.39 % ID/g	0.51 % ID/g	1.18 % ID/g	1.9	0.62 % ID/g	0.28 % ID/g	0.61 % ID/g	3.61 % ID/g	0.38 % ID/g	311 % ID/g	1.8	0.64 % ID/g	0.82 % ID/g	2.06 % ID/g	5.3 % ID/g	CC(C)C[C@H](NC(=O)[C@H](CC(=O)O)NC(=O)CNC(=O)[C@H](CCCNC(=N)N)NC(=O)[C@H](CC(C)C)NC(=O)[C@H](CC(N)=O)NC(=O)[C@@H]1CCCN1C(=O)[C@@H](NC(=O)[C@H](C)NC(=O)[C@H](CC(N)=O)NC(=O)C(C)[18F])C(C)C)C(=O)N[C@@H](CCC(N)=O)C(=O)N[C@H](C(=O)N[C@@H](CC(C)C)C(=O)N[C@@H](C)C(=O)N[C@@H](CCC(N)=O)C(=O)N[C@@H](CCCCN)C(=O)N[C@H](C(=O)N[C@@H](C)C(=O)N[C@@H](CCCNC(=N)N)C(=O)N[C@H](C(N)=O)[C@@H](C)O)C(C)C)C(C)C (stereo partly drawn)
4.72 % ID/g	9.5 % ID/g	0.13 % ID/g	0.3 % ID/g	1.12 % ID/g	1.01 % ID/g	3.3	0.47 % ID/g	0.05 % ID/g	0.31 % ID/g	0.97 % ID/g	0.39 % ID/g	501 % ID/g	2.3	0.43 % ID/g	1.01 % ID/g	1.83 % ID/g	6.24 % ID/g	CC(C)C[C@H](NC(=O)[C@H](CC(=O)O)NC(=O)CNC(=O)[C@H](CCCNC(=N)N)NC(=O)[C@H](CC(C)C)NC(=O)[C@H](CC(N)=O)NC(=O)[C@@H]1CCCN1C(=O)[C@@H](NC(=O)[C@H](C)NC(=O)[C@H](CC(N)=O)NC(=O)CCn1cc(CCC[18F])nn1)C(C)C)C(=O)N[C@@H](CCC(N)=O)C(=O)N[C@H](C(=O)N[C@@H](CC(C)C)C(=O)N[C@@H](C)C(=O)N[C@@H](CCC(N)=O)C(=O)N[C@@H](CCCCN)C(=O)N[C@H](C(=O)N[C@@H](C)C(=O)N[C@@H](CCCNC(=N)N)C(=O)N[C@H](C(N)=O)[C@@H](C)O)C(C)C)C(C)C
15.05 % ID/g	3.56 % ID/g	0.07 % ID/g	0.23 % ID/g	0.63 % ID/g	0.66 % ID/g	3.1	0.31 % ID/g	0.02 % ID/g	0.21 % ID/g	1.33 % ID/g	0.29 % ID/g	–	2.5	0.27 % ID/g	0.56 % ID/g	1.39 % ID/g	8.25 % ID/g	CC(C)C[C@H](NC(=O)[C@H](CC(=O)O)NC(=O)CNC(=O)[C@H](CCCNC(=N)N)NC(=O)[C@H](CC(C)C)NC(=O)[C@H](CC(N)=O)NC(=O)[C@@H]1CCCN1C(=O)[C@@H](NC(=O)[C@H](C)NC(=O)[C@H](CC(N)=O)NC(=O)c1ccc([18F])cc1)C(C)C)C(=O)N[C@@H](CCC(N)=O)C(=O)N[C@H](C(=O)N[C@@H](CC(C)C)C(=O)N[C@@H](C)C(=O)N[C@@H](CCC(N)=O)C(=O)N[C@@H](CCCCN)C(=O)N[C@H](C(=O)N[C@@H](C)C(=O)N[C@@H](CCCNC(=N)N)C(=O)N[C@H](C(N)=O)[C@@H](C)O)C(C)C)C(C)C [[18F]-FBA-A20FMDV2]
